Measurements taken from ChEMBL document CHEMBL1212856, “Anti-Plasmodium activity of imidazolium and triazolium salts” (Bioorg Med Chem, 2010).
pIC50: −log10 of the molar value.

What was measured:
Plasmodium falciparum = experiment: Antiplasmodial activity against Plasmodium falciparum 3D7 after 72 by LDH assay; type: functional, organism-based
In short: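 Non-synchronous chloroquine-sensitive P. falciparum culture at 2% hematocrit and 2% parasitemia, in RPMI-10Pf with twofold serial compound dilutions from a 10 mg/mL DMSO stock. Incubated 72 h at 37 °C under 95% N₂, 3% CO₂, 2% O₂. Resuspended samples went into parasite-specific LDH mix, read at 595 nm after 1 h. IC50 by non-linear regression; mean ± standard error of four independent determinations.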

CHO = experiment: Cytotoxicity against CHO cells after 48 hrs by MTT assay; type: cell-based; conditions: Cricetulus griseus
In short: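 CHO cells in RPMI-1640 with 10% fetal calf serum, 25 mM HEPES and gentamicin, grown to 50% confluency before dosing. Dilution series made from a 10 mg/mL DMSO stock, with DMSO-alone controls. After 48 h the medium was replaced with […] for 30 min.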

| Structure (SMILES) | pIC50 (Plasmodium falciparum) | pIC50 (CHO) |
| --- | --- | --- |
| c1nc[nH]n1 [1,2,4-TRIAZOLE] | 2.54 | 2.90 |
| Clc1ccc(Cn2cc[n+](Cc3ccc(Cl)cc3)c2)cc1 | 5.05 | – |
| C[n+]1c(-c2ccccc2)nn(Cc2ccccc2)c1-c1ccccc1 | 5.11 | 4.06 |
| C[n+]1c(-c2ccccc2)nn(CC(=O)CCc2ccccc2)c1-c1ccccc1 | 7.00 | 3.84 |
| O=[N+]([O-])c1ccc(Cn2cc[n+](Cc3ccc([N+](=O)[O-])cc3)c2)cc1 | 5.05 | – |
| O=C(Cn1cncn1)c1ccccc1 | 3.05 | 3.48 |
| c1ccc(Cn2cc[n+](Cc3ccc4ccccc4c3)c2)cc1 | 6.05 | – |
| Brc1ccccc1Cn1cc[n+](Cc2ccccc2Br)c1 | 5.85 | – |
| O=C(Cn1c[n+](Cc2ccccc2)cn1)c1ccccc1 | 4.14 | 3.58 |
| c1ccc2cc(Cn3cc[n+](Cc4ccc5ccccc5c4)c3)ccc2c1 | 6.05 | 4.57 |
| O=C(Cn1cc[n+](CC(=O)c2ccc(Cc3ccccc3)cc2)c1)c1ccc(Cc2ccccc2)cc1 | 6.30 | 5.37 |
| C[n+]1cn(CC(=O)CCc2ccccc2)nc1-c1ccccc1 | 5.47 | 3.63 |
| c1ccc(Cn2c[n+](Cc3ccccc3)cn2)cc1 | 4.00 | 4.13 |
| O=C(Cn1cc[n+](CC(=O)c2ccc(Cl)cc2)c1)c1ccc(Cl)cc1 | 5.59 | 4.28 |
| c1c[nH]cn1 [IMIDAZOLE] | 3.43 | 2.43 |
| COc1ccc(Cn2cc[n+](Cc3ccc(OC)cc3)c2)cc1 | 5.30 | 4.51 |
| c1ccc(Cn2cc[n+](Cc3ccccc3)c2)cc1 | 4.80 | – |
| Clc1cccc(Cn2cc[n+](Cc3cccc(Cl)c3)c2)c1 | 5.48 | – |

More lines, main results first:

| pIC50 (Plasmodium falciparum) | Structure (SMILES) | pIC50 (CHO) |
| --- | --- | --- |
| 6.14 | Brc1ccc(Cn2cc[n+](Cc3ccc4ccccc4c3)c2)cc1 | 4.57 |
| 4.77 | Fc1ccc(Cn2cc[n+](Cc3ccc(F)cc3)c2)cc1 | 4.25 |
| 6.46 | Ic1ccc(Cn2cc[n+](Cc3ccc(I)cc3)c2)cc1 | 4.48 |
| 5.70 | Clc1ccccc1Cn1cc[n+](Cc2ccccc2Cl)c1 | – |
| 5.98 | Brc1cccc(Cn2cc[n+](Cc3cccc(Br)c3)c2)c1 | – |
| 5.51 | CSc1nn(-c2ccccc2)c(C)[n+]1-c1ccccc1 | 3.51 |
| 5.77 | C[n+]1c(-c2ccccc2)nn(Cc2ccc(Br)cc2)c1-c1ccccc1 | 4.48 |
| 4.16 | CSc1nn(-c2ccccc2)c[n+]1-c1ccccc1 | 3.65 |
| 4.96 | O=C(Cn1c[n+](CC(=O)c2ccc(Br)cc2)cn1)c1ccc(Br)cc1 | 4.68 |
| 5.54 | Brc1ccc(C[n+]2ccn(Cc3ccccc3)c2)cc1 | – |
| 4.05 | Fc1c(F)c(F)c(-n2c[n+]3c(n2)CCC3)c(F)c1F | 3.52 |
| 6.15 | Brc1ccc(Cn2cc[n+](Cc3ccc(Br)cc3)c2)cc1 | 3.76 |
